Data set [1] can be described thus: Binding affinity to Escherichia coli GDPNP-labelled EF-Tu by surface plasmon resonance analysis. For orientation: In SPR one partner is held on a chip, and binding of the other changes the refractive index at the surface.
Data set [2] relates to Escherichia coli. The experiment in a line: Inhibition of protein synthesis in Escherichia coli S30 extract after 75 mins by luciferase based luminescence assay relative to GE2270A. The class given is functional, organism-based.
The nature of data set [3]: Antibacterial activity against Clostridium difficile ATCC 43255 by broth microdilution method. The class given is functional. The following applies: Clostridioides difficile. The procedure, abridged:
(§1)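 Broth microdilution MICs were run per CLSI M07-A8 (2009). The strain panel included C. difficile ATCC 43255, E. faecalis ATCC 29212 and S. pyogenes ATCC BAA-595.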
(In general: Dilution methods test growth across graded concentrations, often in twofold steps.)

For another data set, the system named is Streptococcus pyogenes. The data set is described as follows: Antibacterial activity against Streptococcus pyogenes ATCC BAA-595 by broth microdilution method. The class given is functional. The procedure, abridged: as §1
Data set [4] relates to Escherichia coli. The data set is described as follows: Inhibition of protein synthesis in Escherichia coli S30 extract at 2 uM after 75 mins by luciferase based luminescence assay relative to GE2270A. The data set is classed as functional.
In data set [5] the test system is Enterococcus faecalis. The data set is described as follows: Antibacterial activity against Enterococcus faecalis ATCC 29212 by broth microdilution method. The data set is classed as functional. The procedure, abridged:
as §1

The test system of data set [6] is Staphylococcus aureus. The data set is described as follows: Antibacterial activity against Staphylococcus aureus A4.018 by broth microdilution method. The data set is classed as functional.
The test system of another data set is Enterococcus faecium. The data set is described as follows: Antibacterial activity against Enterococcus faecium 7130724 by broth microdilution method. The class given is functional.
A short description of data set [7]: Antibacterial activity against Clostridium difficile ATCC 43255 infected in golden syrian hamster assessed as survival rate at 20 mg/kg, po qd administered days 1 to 5 measured on days 6 to 21. The class given is functional. To be noted: Clostridioides difficile. Summed up: (§2)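 Golden Syrian hamsters got clindamycin 10 mg/kg sc on day −1. On day 0 they were gavaged with ~7.5 × 10^6 CFU C. difficile ATCC 43255 (0.75 mL). From 24 h post-infection they were dosed orally once daily for up to 5 days (8/dose), in a NaOH/PEG-400/2.5% Cremophor EL solution diluted in pH 7.4 PBS. Vehicle controls were included, and animals were observed twice daily through day 21.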

Data set [8] has as its system Staphylococcus aureus. The experiment in a line: Antibacterial activity against Staphylococcus aureus ATCC 49951 infected in CD1 mouse assessed as mouse survival up to 5 days. The class given is functional. To be noted: ATCC 49951, 120 h. The procedure, abridged:
(§3)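 Female CD1 mice (21–25 g) were infected ip with 1 × 10^8 CFU/mouse, 10–100× the minimal lethal dose. E. faecalis NB04025 was given in 50% rat fecal extract and S. aureus ATCC 49951 in 0.9% NaCl. Compound was given by iv tail-vein bolus at 1 and 5 h post-inoculation, at several dose levels (6 mice/group). ED50 with 95% CI was derived by probit analysis of day-5 survival.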

Data set [9] is described as follows: Drug level in Clostridium difficile infected golden syrian hamster cecum at 20 mg/kg, po qd administered for 5 days measured at 1 hr post dose. To be noted: read-out: Drug uptake. The data set is classed as ADME, organism-based, Mesocricetus auratus, Caecum. More on the design: dose 20 mg/kg, route oral. Summed up:
(§4)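 C. difficile-infected hamsters received 20 mg/kg orally (0.6 mL at 3.3 mg/mL) once daily for 5 days. At 1 and 3 h after the fifth dose, 3 animals per time point were sampled: plasma (K2-EDTA, cardiac puncture) and cecal contents. Cecal contents were homogenized in PBS/25% acetonitrile (final 1:25 dilution). Samples were protein-precipitated with acetonitrile containing glyburide internal standard.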

Data set [10] in a line: Antibacterial activity against Clostridium difficile ATCC 43255 infected in golden syrian hamster assessed as survival rate at 0.2 mg/kg, po qd administered days 1 to 5 measured on days 6 to 21. The data set is classed as functional. To be noted: Clostridioides difficile. Summed up:
as §2

A short description of data set [11]: Plasma concentration in Clostridium difficile infected golden syrian hamster at 20 mg/kg, po qd administered for 5 days measured at 1 hr post dose. The class given is ADME, organism-based, Mesocricetus auratus. More on the design: dose 20 mg/kg, route oral. To be noted: for concentration at 1 h: golden Syrian, plasma. Summed up:
as §4

Data set [12] concerns Enterococcus faecalis. The data set is described as follows: Antibacterial activity against Enterococcus faecalis NB04025 infected in CD1 mouse assessed as mouse survival up to 5 days. The data set is classed as functional. To be noted: NB04025, 120 h. The procedure, abridged:
as §3

Data set [13] in a line: Oral bioavailability in Sprague-Dawley rat. The data set is classed as ADME, organism-based. The following applies: in vivo. The procedure, abridged:
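Male Sprague–Dawley rats (220–270 g, N = 2 or 3) were used, including iv dosing. Rats were fasted overnight and for 8 h post-dose. Plasma (K2-EDTA) was protein-precipitated with acetonitrile containing glyburide internal standard and analysed by LC–MS/MS (C18, formic acid water/acetonitrile gradient).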

Data set [14] has as its system Clostridium difficile ATCC 43255. The data set is described as follows: Antibacterial activity against Clostridium difficile ATCC 43255 infected in golden syrian hamster assessed as decrease in toxin level in cecum after 21 days by ELISA. To be noted: Caecum. The class given is functional. The procedure, abridged:
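In the clindamycin-pretreated, C. difficile-infected hamster model, oral compound was given once daily on days 1–5. Surviving animals were euthanized at study end (day 21). Cecal homogenates were assayed for C. difficile toxins A and B by Tox A/B II ELISA per kit directions.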
On the technique in general: ELISA stands for enzyme-linked immunosorbent assay.

The nature of data set [15]: Drug level in Clostridium difficile infected golden syrian hamster cecum at 20 mg/kg, po qd administered for 5 days measured at 3 hrs post dose. The arrangement: dose 20 mg/kg, route oral. The data set is classed as ADME, organism-based, Mesocricetus auratus, Caecum. To be noted: read-out: Drug uptake. The procedure, abridged:
as §4

A short description of data set [16]: Plasma concentration in Clostridium difficile infected golden syrian hamster at 20 mg/kg, po qd administered for 5 days measured at 3 hrs post dose. The data set is classed as ADME, organism-based, Mesocricetus auratus. The arrangement: dose 20 mg/kg, route oral. To be noted: for Cp: in vivo, 3 h, BLD = below limit of detection. The procedure, abridged: as §4

Data set [17] can be described thus: Antibacterial activity against Clostridium difficile ATCC 43255 infected in golden syrian hamster assessed as survival rate at 2 mg/kg, po qd administered days 1 to 5 measured on days 6 to 21. The class given is functional. To be noted: Clostridioides difficile. Summed up: as §2
Data set [18] has as its system Clostridium difficile ATCC 43255. The data set is described as follows: Antibacterial activity against Clostridium difficile ATCC 43255 infected in po dosed golden syrian hamster assessed as survival rate administered qd for days 1 to 5 measured on after 6 to 21 days. The data set is classed as functional, organism-based. Summed up:
as §2

The values that follow come from ChEMBL document CHEMBL2062386, “Discovery of LFF571: an investigational agent for Clostridium difficile infection” (J Med Chem, 2012).

Structures are written as SMILES. Converted amounts (≈) assume the structure as drawn. The source made the active and inactive calls.

`CNC(=O)C[C@@H]1NC(=O)c2csc(n2)-c2ccc(-c3nc(C4=N[C@H](C(=O)N5CCC[C@H]5C(N)=O)CO4)cs3)nc2-c2csc(n2)-c2csc(n2)[C@H]([C@@H](O)c2ccccc2)NC(=O)CNC(=O)c2nc(sc2COC)[C@H](C(C)C)NC(=O)c2nc1sc2C`: the affinity in data set [1], expressed as Kd, was 3 nM. This compound came in with an IC50 with Escherichia coli [2] of 2000 nM. Moreover, the MIC in [3] came to 0.015 µg/mL (≈ 0.0116 µM); in the data set on Streptococcus pyogenes, 1 µg/mL (≈ 0.775 µM); against Enterococcus faecalis [5] it was 0.5 µg/mL (≈ 0.387 µM); against Staphylococcus aureus [6], 0.25 µg/mL (≈ 0.194 µM); against Enterococcus faecium, 0.25 µg/mL (≈ 0.194 µM). For the same compound, the inhibition at 2 µM in the data set on Escherichia coli [4] was 30%.

Turning to `CNC(=O)C[C@@H]1NC(=O)c2csc(n2)-c2ccc(-c3nc(N(CCCCC(=O)O)C(=O)O[C@H]4CC[C@H](C(=O)O)CC4)cs3)nc2-c2csc(n2)-c2csc(n2)[C@H]([C@@H](O)c2ccccc2)NC(=O)CNC(=O)c2nc(sc2COC)[C@H](C(C)C)NC(=O)c2nc1sc2C` [LFF-571], the survival at 20 mg/kg in data set [7] turned out to be 100%. The same compound had a Kd in [1] of 6 nM. Further, the MIC in data set [3] is 0.03 µg/mL (≈ 0.022 µM); with Streptococcus pyogenes, 1 µg/mL (≈ 0.732 µM); in the data set with Enterococcus faecalis [5] it was less than 0.06 µg/mL; against Staphylococcus aureus [6], 0.125 µg/mL (≈ 0.0915 µM); against Enterococcus faecium, less than 0.06 µg/mL. Besides, the ED50 with Staphylococcus aureus [8] turned out to be 6.9 mg/kg; in the data set with Enterococcus faecalis [12], 2.2 mg/kg. The concentration at 1 h in data set [9] was 61 µM; in data set [11], 0.0448 µM. The survival at 0.2 mg/kg in data set [10] was 0%. The same compound came in with an inhibition at 2 µM in the data set with Escherichia coli [4] of 67%. This compound also displayed a bioavailability in data set [13] of less than 0.1%. The outcome in data set [14] was Active. For the same compound, the concentration at 3 h in [15] amounted to 208 µM; in data set [16] (golden Syrian, plasma) it was 0.0052 µM. The survival at 2 mg/kg in data set [17] was 100%.

On to `CNC(=O)C[C@@H]1NC(=O)c2csc(n2)-c2ccc(-c3nc(NC(=O)[C@H]4CC[C@H](C(=O)O)CC4)cs3)nc2-c2csc(n2)-c2csc(n2)[C@H]([C@@H](O)c2ccccc2)NC(=O)CNC(=O)c2nc(sc2COC)[C@H](C(C)C)NC(=O)c2nc1sc2C`, for which, in data set [7], the survival at 20 mg/kg came out at 100%. Also, the affinity in data set [1], expressed as Kd, was 43 nM. Besides, the MIC stood at 0.06 µg/mL (≈ 0.048 µM) in data set [3]; 4 µg/mL (≈ 3.2 µM) in the data set on Streptococcus pyogenes; 0.06 µg/mL (≈ 0.048 µM) against Enterococcus faecalis [5]; 0.125 µg/mL (≈ 0.1 µM) with Staphylococcus aureus [6]; 0.06 µg/mL (≈ 0.048 µM) against Enterococcus faecium. Besides, the ED50 in the data set with Staphylococcus aureus [8] was determined as 5.2 mg/kg; in the data set on Enterococcus faecalis [12] it was 0.6 mg/kg. The concentration at 1 h in data set [9] worked out at 18 µM. Also, in data set [10], the survival at 0.2 mg/kg is 0%. Moreover, the Cp result was “BLD” in [11] (in vivo, 1 h, BLD = below limit of detection) and “BLD” in data set [16]. Besides, the Survival result in data set [18] is “Dose-dependent effect”. The inhibition at 2 µM in the data set with Escherichia coli [4] was 30%. The outcome in data set [14] was Active. In data set [15], the concentration at 3 h turned out to be 39 µM. For the same compound, in [17], the survival at 2 mg/kg was determined as 62.5%.

Take `CNC(=O)C[C@@H]1NC(=O)c2csc(n2)-c2ccc(-c3nc(N(CCCC(=O)O)C(=O)OCCCC(=O)O)cs3)nc2-c2csc(n2)-c2csc(n2)[C@H]([C@@H](O)c2ccccc2)NC(=O)CNC(=O)c2nc(sc2COC)[C@H](C(C)C)NC(=O)c2nc1sc2C`: the survival at 20 mg/kg in [7] was 100%. Also, the Kd in data set [1] came to 8 nM. For the same compound, the MIC is 0.03 µg/mL (≈ 0.0229 µM) in [3]; 2 µg/mL (≈ 1.52 µM) in the data set on Streptococcus pyogenes; 0.5 µg/mL (≈ 0.381 µM) in the data set with Enterococcus faecalis [5]; 1 µg/mL (≈ 0.762 µM) in the data set with Staphylococcus aureus [6]; 0.5 µg/mL (≈ 0.381 µM) against Enterococcus faecium. In addition, the ED50 in the data set with Staphylococcus aureus [8] and with Enterococcus faecalis [12] was 11 mg/kg throughout. The concentration at 1 h in data set [9] stood at 129 µM; in data set [11], 0.0639 µM. The survival at 0.2 mg/kg in [10] was 0%. Also, the result in data set [14] was Active. For the same compound, the concentration at 3 h in [15] came to 72 µM. Also, the Cp entry in [16] is reported as “BLD”. Moreover, the survival at 2 mg/kg in data set [17] worked out at 100%.

Broadly, the Kd is the equilibrium constant for the complex coming apart. A higher Kd goes with a looser complex. Usually IC50 stands for the concentration that gives 50% inhibition. As usually defined, the MIC is the smallest concentration in the dilution series that meets the test's criterion for growth inhibition. The inhibition is the percentage by which the read-out fell short of the control. High values mean strong suppression, low ones little suppression. The term ED50 denotes the dose that gives a 50% effect, or the effect in half of the subjects. In general, bioavailability refers to the share of a dose that reaches the circulation, judged against a reference dose that is usually intravenous. The low end stands for poor availability, the high end for good availability.
